From ChEMBL document CHEMBL1157464, “1-[(3-Aryloxy-3-aryl)propyl]-1H-imidazoles, new imidazoles with potent activity against Candida albicans and dermatophytes. Synthesis, structure-activity relationship, and molecular modeling studies” (J Med Chem, 2008)
≈ marks a conversion by molar mass, not a printed value.

How the values were obtained:
Arthrodermataceae [1] = experiment: Antifungal activity against dermatophytes at 28 degC after 5 days by broth microdilution test; conditions: for MFC: Arthrodermataceae
Candida albicans [2] = experiment: Antifungal activity against Candida albicans ATCC 10261 at 35 degC after 48 to 96 hrs by broth microdilution test; format: functional; conditions: for MFC: Candida albicans, ATCC 10261, read-out: MFC
Outline: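 Minimal fungicidal concentration for Candida. […] MFC is the lowest concentration allowing fewer than two colonies (99% killing).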

Candida albicans [3] = experiment: Antifungal activity against fluconazole-resistant Candida albicans isolated from oropharyngeal or vaginal disease patient after 48 hrs by broth microdilution test; format: functional
[4] = Cytotoxicity against human K562 cells after assessed as reduction of cell viability 24 hrs by MTT assay; format: cell-based
Outline: (§1)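 U937 and K562 cells, from ATCC, plated at 5 × 10^4/mL in phenol-red-free RPMI-1640 with 20% FBS and penicillin/streptomycin. Compounds added 2 h later at 25–100 µg/mL, then 24 h at 37 °C. MTT at 1 mg/mL for 3 h, formazan dissolved in isopropanol with 0.1 N HCl, absorbance read at 570 nm. CC50 is the concentration reducing viability by 50% versus the drug-free control.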

Candida parapsilosis = experiment: Antifungal activity against Candida parapsilosis ATCC 22019 at 35 degC after 48 hrs by broth microdilution test; format: functional; conditions: Lodderomyces parapsilosis, ATCC 22019, 48 h; for MFC: read-out: MFC; for MIC: read-out: MIC
Outline: (§2)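 Broth microdilution per NCCLS M27-A2. Stocks in 100% DMSO, diluted in RPMI 1640 with 0.165 M MOPS at pH 7.0; final range 0.25–128 µg/mL. Inoculum 1000–5000 cells/mL from SDA subcultures. […] C. parapsilosis ATCC22019 served as QC strain.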

Arthrodermataceae [5] = experiment: Antifungal activity against dermatophytes at 28 degC after 48 to 96 hrs by broth microdilution test
Arthrodermataceae [6] = experiment: Antifungal activity against dermatophytes at 28 degC after 7 days by broth microdilution test; format: functional; conditions: 168 h
Outline: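 Ten clinical isolates (two M. canis, five M. gypseum, three T. mentagrophytes) tested by NCCLS M38-A broth microdilution in MOPS-buffered RPMI 1640, pH 7.0, over 0.25–128 µg/mL. Conidial/hyphal suspension from PDA slants (28 °C, 7 days) adjusted to 65–70% transmittance at OD530, then diluted 1:50.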

[7] = Cytotoxicity against human U937 cells assessed as reduction of cell viability after 24 hrs by MTT assay; format: cell-based, U-937
Outline: as §1

[8] = Therapeutic index, ratio of CC50 for human U937 cells to MIC90 for Candida albicans ATCC 10261; format: cell-based, U-937
Outline: (§3)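 Therapeutic index calculated as CC50 in the given cell line divided by MIC90.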

Candida albicans [9] = experiment: Antifungal activity against fluconazole-sensitive Candida albicans Fe40 at 35 degC after 48 hrs by broth microdilution test; format: functional
Outline: as §2

[10] = Therapeutic index, ratio of CC50 for human K562 cells to MIC90 for Candida albicans ATCC 10261; format: cell-based
Outline: as §3

Candida albicans [11] = experiment: Antifungal activity against Candida albicans ATCC 10261 at 35 degC after 48 hrs by broth microdilution test; format: functional; conditions: Candida albicans, ATCC 10261, 48 h; for MIC: read-out: MIC; for MIC50: read-out: MIC50; for MIC90: read-out: MIC90
Outline: as §2

Row | SMILES | MFC90 (Arthrodermataceae [1]) | MFC (Arthrodermataceae [1]) | MFC50 (Candida albicans [2]) | MFC90 (Candida albicans [2]) | MFC (Candida albicans [2]) | MIC (Candida albicans [3]) | CC50 at 24 h [4] | MFC (Candida parapsilosis) | MIC (Candida parapsilosis) | MFC50 (Arthrodermataceae [5]) | MIC (Arthrodermataceae [6]) | MIC50 (Arthrodermataceae [6]) | MIC90 (Arthrodermataceae [6]) | CC50 at 24 h [7] | selectivity ratio [8] | MIC (Candida albicans [9]) | selectivity ratio [10] | MIC (Candida albicans [11]) | MIC50 (Candida albicans [11]) | MIC90 (Candida albicans [11])
1 | Cc1ccc(OC(CCn2ccnc2)c2ccc(Cl)cc2)cc1 (stereo unspecified) | 32 µg/mL (≈ 97.9 µM) | 28.8 µg/mL (≈ 88.1 µM) | 8 µg/mL (≈ 24.5 µM) | 16 µg/mL (≈ 49 µM) | 10 µg/mL (≈ 30.6 µM) | 5.6 µg/mL (≈ 17.1 µM) | 227 µM | 4 µg/mL (≈ 12.2 µM) | 2 µg/mL (≈ 6.12 µM) | 32 µg/mL (≈ 97.9 µM) | 4.6 µg/mL (≈ 14.1 µM) | 4 µg/mL (≈ 12.2 µM) | 8 µg/mL (≈ 24.5 µM) | 325 µM | 81.3 | 2 µg/mL (≈ 6.12 µM) | 56.8 | 3.2 µg/mL (≈ 9.79 µM) | 2 µg/mL (≈ 6.12 µM) | 4 µg/mL (≈ 12.2 µM)
2 | Clc1ccc(OC(CCn2ccnc2)c2ccccc2)cc1 (stereo unspecified) | 32 µg/mL (≈ 102 µM) | 25.6 µg/mL (≈ 81.8 µM) | 8 µg/mL (≈ 25.6 µM) | 16 µg/mL (≈ 51.2 µM) | 10.3 µg/mL (≈ 32.9 µM) | 6.4 µg/mL (≈ 20.5 µM) | 256 µM | 32 µg/mL (≈ 102 µM) | 4 µg/mL (≈ 12.8 µM) | 16 µg/mL (≈ 51.2 µM) | 18.4 µg/mL (≈ 58.8 µM) | 16 µg/mL (≈ 51.2 µM) | 32 µg/mL (≈ 102 µM) | 200 µM | – | 2 µg/mL (≈ 6.39 µM) | – | 3.3 µg/mL (≈ 10.5 µM) | 2 µg/mL (≈ 6.39 µM) | 4 µg/mL (≈ 12.8 µM)
3 | Fc1ccc(C(CCn2ccnc2)Oc2ccc(Cl)cc2Cl)cc1 (stereo unspecified) | 64 µg/mL (≈ 175 µM) | 41 µg/mL (≈ 112 µM) | 8 µg/mL (≈ 21.9 µM) | 8 µg/mL (≈ 21.9 µM) | 6.9 µg/mL (≈ 18.9 µM) | 5.6 µg/mL (≈ 15.3 µM) | 74.2 µM | 4 µg/mL (≈ 11 µM) | 0.5 µg/mL (≈ 1.37 µM) | 32 µg/mL (≈ 87.6 µM) | 13.5 µg/mL (≈ 37 µM) | 16 µg/mL (≈ 43.8 µM) | 16 µg/mL (≈ 43.8 µM) | 120 µM | – | 2 µg/mL (≈ 5.48 µM) | – | 2.9 µg/mL (≈ 7.94 µM) | 4 µg/mL (≈ 11 µM) | 4 µg/mL (≈ 11 µM)
4 | CC(=O)N1CCN(c2ccc(OCC3COC(Cn4ccnc4)(c4ccc(Cl)cc4Cl)O3)cc2)CC1 (stereo unspecified) [KETOCONAZOLE] | 8 µg/mL (≈ 15.1 µM) | 6.6 µg/mL (≈ 12.4 µM) | 16 µg/mL (≈ 30.1 µM) | 32 µg/mL (≈ 60.2 µM) | 16.3 µg/mL (≈ 30.7 µM) | 20 µg/mL (≈ 37.6 µM) | 102 µM | 0.5 µg/mL (≈ 0.941 µM) | 0.06 µg/mL (≈ 0.113 µM) | 8 µg/mL (≈ 15.1 µM) | 1.6 µg/mL (≈ 3.01 µM) | 1 µg/mL (≈ 1.88 µM) | 2 µg/mL (≈ 3.76 µM) | 125 µM | 15.6 | 4 µg/mL (≈ 7.53 µM) | 12.8 | 5.9 µg/mL (≈ 11.1 µM) | 4 µg/mL (≈ 7.53 µM) | 8 µg/mL (≈ 15.1 µM)
5 | OC(Cn1cncn1)(Cn1cncn1)c1ccc(F)cc1F [FLUCONAZOLE] | – | – | – | – | > 64 µg/mL | 128 µg/mL (≈ 418 µM) | 385 µM | 8 µg/mL (≈ 26.1 µM) | 0.5 µg/mL (≈ 1.63 µM) | – | – | – | – | 328 µM | 5.1 | 0.25 µg/mL (≈ 0.816 µM) | 6 | 15.3 µg/mL (≈ 50 µM) | 2 µg/mL (≈ 6.53 µM) | 64 µg/mL (≈ 209 µM)
6 | Cc1ccc(OC(CCn2ccnc2)c2ccc(C)cc2)cc1 (stereo unspecified) | 32 µg/mL (≈ 104 µM) | 30.4 µg/mL (≈ 99.2 µM) | 16 µg/mL (≈ 52.2 µM) | 32 µg/mL (≈ 104 µM) | 20.5 µg/mL (≈ 66.9 µM) | 4.8 µg/mL (≈ 15.7 µM) | 191 µM | 8 µg/mL (≈ 26.1 µM) | 2 µg/mL (≈ 6.53 µM) | 32 µg/mL (≈ 104 µM) | 8 µg/mL (≈ 26.1 µM) | 8 µg/mL (≈ 26.1 µM) | 8 µg/mL (≈ 26.1 µM) | 263 µM | – | 4 µg/mL (≈ 13.1 µM) | – | 4 µg/mL (≈ 13.1 µM) | 4 µg/mL (≈ 13.1 µM) | 4 µg/mL (≈ 13.1 µM)
